How the values were obtained:
[1] = system: phospho-ERK in 94-10 cells; test: FGF2-induced and constitutive ERK phosphorylation in 94-10 cells; assay type: cell-based, human; conditions: 500 nM, pretreated 1 h, FGF2 5 ng ml–1 + heparin 10 μg ml–1, 15 min
Method in brief: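 94-10 cells (FGFR1-expressing) were pretreated 1 h with or without 500 nM test compound. They were then stimulated 15 min with heparin (10 μg ml–1) with or without FGF2 (5 ng ml–1). Lysis was in RIPAE buffer (Triton X-100, EDTA, SDS, deoxycholate, glycerol, protease inhibitors in PBS), cleared at 12 700 × g, 4 °C. Protein was measured by BCA, immunoblotted for phospho-ERK, reprobed for tubulin and detected by chemiluminescence.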

RT4 cells = test: Cell cycle distribution by flow cytometry; assay type: cell-based, human; conditions: 500 nM, 24-h exposure
Method in brief: (§1)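 Cells grown in standard medium at 37 °C, 5% CO2, then exposed to 500 nM test compound or DMSO for 24 h. Harvested cells were fixed overnight in 70% ethanol at 4 °C and rehydrated in PBS pH 7.4. They were then pelleted, stained with propidium iodide/RNase in the dark at 37 °C for 30 min, and analysed by flow cytometry. Three independent experiments; ANOVA.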

FGFR3 = FGFR3 (Homo sapiens, UniProt P22607); test: FGFR3 phosphorylation in RT112 cells; assay type: cell-based; conditions: 500 nM, 0–24 h
FGFR3, sequence (P22607 397-758 limits assumed): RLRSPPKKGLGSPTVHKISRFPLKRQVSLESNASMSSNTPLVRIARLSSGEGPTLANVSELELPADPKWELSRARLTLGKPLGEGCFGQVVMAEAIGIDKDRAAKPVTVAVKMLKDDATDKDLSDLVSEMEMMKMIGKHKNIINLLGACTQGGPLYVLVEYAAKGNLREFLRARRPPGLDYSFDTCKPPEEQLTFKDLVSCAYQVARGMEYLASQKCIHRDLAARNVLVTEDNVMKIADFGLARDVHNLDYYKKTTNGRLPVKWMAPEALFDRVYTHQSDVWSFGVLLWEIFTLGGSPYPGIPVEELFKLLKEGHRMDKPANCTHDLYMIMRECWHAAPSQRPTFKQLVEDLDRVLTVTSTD
Method in brief: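 RT112 cells were exposed to 500 nM test compound for 0–24 h and lysed in RIPAE buffer, cleared at 12 700 × g, 4 °C. FGFR3 was immunoprecipitated with an extracellular-domain antibody. Blots were probed with anti-phosphotyrosine (4G10), then stripped (Tris pH 7.5/urea, 55 °C, 30 min) and reprobed for FGFR3. Detection was by chemiluminescence.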

[2] = Toxicity in treated xenograft-bearing animals; assay type: in vivo, Balb/c immunodeficient nude mice; conditions: nude mice, 20 mg kg–1 per day i.p.
Method in brief: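 Male Balb/c nude mice aged 6–8 weeks carried flank trocar implants of ~2 mm3 MGH-U3, SW780 or RT112 tumour fragments. At mean 32 mm3, mice were randomised into groups of eight (untreated control or treated). Dosing was 20 mg kg−1 per day i.p. on days 0–3, plus days 6–9 for MGH-U3. Tumours were measured by caliper.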

SW780 cells = test: Cell cycle distribution by flow cytometry; assay type: cell-based, human; conditions: 500 nM, 24-h exposure
Method in brief: as §1

RT112 cells = test: Cell cycle distribution by flow cytometry; assay type: cell-based, human; conditions: 500 nM, 24-h exposure
Method in brief: as §1

MGH-U3 cells = test: Cell cycle distribution by flow cytometry; assay type: cell-based, human; conditions: 500 nM, 24-h exposure
Method in brief: as §1

97-7 cells = test: Cell cycle distribution by flow cytometry; assay type: cell-based, human; conditions: 500 nM, 24-h exposure
Method in brief: as §1

SMILES	FGF-induced and constitutive ERK phosphorylation [1]	cell cycle distribution (RT4 cells)	FGFR3 phosphorylation, time-course (FGFR3)	toxicity in treated animals [2]	cell cycle distribution (SW780 cells)	cell cycle distribution (RT112 cells)	cell cycle distribution (MGH-U3 cells)	cell cycle distribution (97-7 cells)
CCN(CC)CCCCNc1ncc2cc(-c3cc(OC)cc(OC)c3)c(NC(=O)NC(C)(C)C)nc2n1 [PD173074, 1-tert-butyl-3-[6-(3,5-dimethoxy-phenyl)-2-(4-diethylamino-butylamino)-pyrido[2,3-d]pyrimidin-7-yl]-urea]	block both FGF-induced and constitutive ERK phosphorylation	significant increase in the proportion of cells in G1	rapid and sustained inactivation of FGFR3	No evidence of significant toxicity	no significant change in cell cycle distribution	significant increase in the proportion of cells in G1	significant increase in the proportion of cells in G1	significant increase in the proportion of cells in G1
CN1CCN(c2ccc3nc(-c4c(N)c5c(F)cccc5[nH]c4=O)[nH]c3c2)CC1 [TKI-258]	–	significant increase in the proportion of cells in G1	–	–	no significant change in cell cycle distribution	significant increase in the proportion of cells in G1	significant increase in the proportion of cells in G1	significant increase in the proportion of cells in G1
